Assay results: ChEMBL document CHEMBL3286272, “Synthesis, biological, and biophysical studies of DAG-indololactones designed as selective activators of RasGRP” (Bioorg Med Chem, 2014)
The source made the active and inactive calls. The rule behind the calls is not given here.

What was measured:
[1] = molecular target: T1, Ras guanyl-releasing protein 3 (Homo sapiens) (UniProt Q8IV61); experiment: Activation of RasGRP3 (unknown origin) overexpressed in HEK293 cells assessed as ERK1/2 phosphorylation at 1 to 10 uM after 30 mins by Western blot analysis; type: cell-based
T1 sequence (whole entry): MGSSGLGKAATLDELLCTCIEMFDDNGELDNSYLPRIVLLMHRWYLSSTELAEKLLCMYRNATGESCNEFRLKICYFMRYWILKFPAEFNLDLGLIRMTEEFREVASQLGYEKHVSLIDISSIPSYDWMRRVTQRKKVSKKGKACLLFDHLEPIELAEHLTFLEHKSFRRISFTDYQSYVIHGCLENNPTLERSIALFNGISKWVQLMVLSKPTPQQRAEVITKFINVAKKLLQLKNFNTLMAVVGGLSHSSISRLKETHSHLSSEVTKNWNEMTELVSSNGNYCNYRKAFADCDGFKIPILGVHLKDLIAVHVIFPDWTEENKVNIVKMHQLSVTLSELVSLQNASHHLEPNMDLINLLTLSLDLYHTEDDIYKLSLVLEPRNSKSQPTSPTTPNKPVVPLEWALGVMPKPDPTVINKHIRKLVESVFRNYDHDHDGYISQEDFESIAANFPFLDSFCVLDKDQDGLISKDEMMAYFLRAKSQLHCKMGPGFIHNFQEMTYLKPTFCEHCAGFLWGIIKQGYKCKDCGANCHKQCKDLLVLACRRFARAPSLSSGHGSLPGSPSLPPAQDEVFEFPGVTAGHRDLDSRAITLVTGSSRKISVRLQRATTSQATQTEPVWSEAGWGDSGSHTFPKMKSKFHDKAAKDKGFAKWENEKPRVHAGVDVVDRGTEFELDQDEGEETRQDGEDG

[2] = molecular target: Protein kinase C alpha type (Homo sapiens, UniProt P17252); experiment: Binding affinity to recombinant human GFP-tagged PKC-alpha expressed in CHOK1 cells assessed as induction of protein translocation from plasma membrane to internal membrane at 10000 nM after 2 to 5 mins by confocal microscopic analysis; type: cell-based; settings: CHO-K1
Method in brief: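 CHO-K1 cells were transiently transfected with human GFP-PKCα and imaged live by confocal microscopy 24 h later (488 nm excitation, 500–530 nm emission) every 30 s for 30 min after 10 μM ligand. Membrane/cytoplasm intensity ratio from 4 μm2 regions was normalized to time 0. n = 3–6.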

Activity [1]	Activity [2]	SMILES
Active		CCCC(CCC)C(=O)OCC1(CO)C/C(=C\c2cn(C)c3ccccc23)C(=O)O1 (configuration not stated)
	Active	CCCC(CCC)C(=O)OCC1(CO)C/C(=C\c2ccc3ccn(C)c3c2)C(=O)O1 (configuration not stated)
